The source made the active and inactive calls. No cut-off for these calls is given here.
What was measured:
HeLa [1] = assay: Inhibition of gamma-tubulin in human HeLa cells assessed as abnormal spindle formation at 30 uM incubated for 24 hrs by immunofluorescence microscopy analysis relative to control; format: cell-based
Outline: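 Exponentially growing HeLa cells were treated with 30 μM for 24 h, then spindle morphology was classified as normal bipolar, bipolar with misaligned chromosomes, or multipolar. More than 100 cells were scored per experiment. Mean ± SD, three independent experiments, with DMSO as control.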

Sus scrofa domesticus [2] = species on record: Sus scrofa domesticus; assay: Inhibition of porcine brain tubulin polymerization assessed as residual tubulin polymerization at 30 uM in presence of 0.8 M glutamate incubated for 30 mins by SDS-PAGE analysis (reference value: 84.8 +/- 9.9 %)
Outline: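 Polymer was separated by ultracentrifugation (200,000g, 10 min, 25 °C), tubulin measured by 10% SDS-PAGE densitometry and expressed as % polymerized. Mean ± SD, three independent experiments.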

HeLa [3] = assay: Cytotoxicity against human HeLa cells assessed as reduction in cell viability incubated for 48 hrs by WST8 cells; format: functional, cell-based
Outline: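 HeLa cells were exposed to a range of concentrations for 48 h. Growth was read by WST-8 cell counting, and IC50 values were calculated from the resulting curves.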

HeLa [4] = assay: Induction of microtubule depolymerization in human HeLa cells at 30 uM incubated for 24 hrs by immunofluorescence microscopy; format: functional, cell-based
Outline: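 Interphase HeLa cells were treated for 24 h at 30 μM, then the MT network structure was examined by microscopy.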

HeLa [5] = assay: Cytotoxicity against human HeLa cells assessed as cell viability at 100 uM incubated for 48 hrs by WST8 cells relative to control; format: functional; conditions: read-out: Activity
HeLa [6] = assay: Inhibition of gamma-tubulin nucleation in human HeLa cells at 100 uM incubated for 15 mins; format: cell-based
HeLa [7] = assay: Inhibition of gamma-tubulin nucleation in human HeLa cells at 30 uM incubated for 15 mins; format: cell-based
HeLa [8] = assay: Inhibition of gamma-tubulin nucleation in human HeLa cells at 10 uM incubated for 15 mins; format: cell-based
HeLa [9] = assay: Induction of microtubule depolymerization in human HeLa cells at 100 nM incubated for 6 hrs by immunofluorescence microscopic method; format: functional, cell-based
Homo sapiens = species on record: Homo sapiens; assay: Inhibition of human gamma tubulin assessed as reduction in GTP binding to gamma-tubulin at 50 uM incubated for 15 mins by alpha-[32P]-GTP binding assay
HeLa [10] = assay: Inhibition of gamma-tubulin in human HeLa cells assessed as abnormal spindle formation incubated for 24 hrs by immunofluorescence microscopy analysis; format: cell-based
HeLa [11] = assay: Inhibition of gamma-tubulin in human HeLa cells assessed as abnormal spindle formation at 1 uM incubated for 24 hrs by immunofluorescence microscopy analysis relative to control; format: cell-based
HeLa [12] = assay: Inhibition of gamma-tubulin nucleation in human HeLa cells at 0.3 uM incubated for 15 mins; format: cell-based
Sus scrofa domesticus [13] = species on record: Sus scrofa domesticus; assay: Induction of porcine brain tubulin polymerization at 10 uM in presence of 0.2 M glutamate incubated for 30 mins by SDS-PAGE analysis (reference value: 36.3 +/- 8.1 %)

`COc1cc(-c2coc3cc(OCc4ccccc4)c(OC4CCCCO4)cc3c2=O)c(OC)c2c1OC(C)(C)O2` (centres undefined) was tested, and the inhibition (HeLa [1]) was “inactive”, the Activity (Sus scrofa domesticus [2]) was 69 to 92% and the IC50 (HeLa [3]) was over 100 µM. The Activity (HeLa [4]) was “inactive” and the viability at 100 µM (HeLa [5]) was 101%.

In the case of `C=CCOc1cc2c(=O)c(-c3cc(OC)c4c(c3OC)OC(C)(C)O4)coc2cc1OCc1ccccc1`, the inhibition (HeLa [1]) is reported as “inactive”, the Activity (Sus scrofa domesticus [2]) is reported as 69 to 92% and the IC50 (HeLa [3]) is reported as over 100 µM. For the same compound, the Activity (HeLa [4]) was “inactive” and the viability at 100 µM (HeLa [5]) was 107%.

With `COc1cc(-c2coc3cc(OCc4ccccc4)c(OC4CCCCO4)cc3c2=O)c(OC)c2c1OCO2` (centres undefined) the inhibition (HeLa [6]) was “inactive”, the Activity (Sus scrofa domesticus [2]) was 69 to 92% and the IC50 (HeLa [3]) was over 100 µM. For the same compound, the Activity (HeLa [4]) was “inactive” and the viability at 100 µM (HeLa [5]) was 99.1%.

With `COc1cc(-c2coc3cc(OCc4ccccc4)c(OCc4ccccc4)cc3c2=O)c(OC)c2c1OC(C)(C)O2` the inhibition (HeLa [1]) was “inactive”, the Activity (Sus scrofa domesticus [2]) was 69 to 92% and the IC50 (HeLa [3]) was over 100 µM. For the same compound, the Activity (HeLa [4]) was “inactive” and the viability at 100 µM (HeLa [5]) was 102%.

`COc1cc2c(=O)c(-c3cc(OC)c(OC)c(OC)c3OC)coc2cc1OCc1ccccc1` was tested, and the inhibition (HeLa [1]) was 65%, the inhibition (HeLa [7]) was “Active” and the inhibition (HeLa [8]) was “inactive”. For the same compound, the Activity (Sus scrofa domesticus [2]) was 69 to 92%, the IC50 (HeLa [3]) was over 100 µM and the Activity (HeLa [4]) was “inactive”. The viability at 100 µM (HeLa [5]) was 77.3%.

`COc1cc2c(c(OC)c1OC)-c1ccc(OC)c(=O)cc1[C@@H](NC(C)=O)CC2` was tested, and the Activity (HeLa [9]) was “Active”.

In the case of `COc1cc(-c2coc3cc(OCc4ccccc4)c(O)cc3c2=O)c(OC)c2c1OC(C)(C)O2`, the inhibition (HeLa [1]) is reported as “inactive”, the Activity (Sus scrofa domesticus [2]) is reported as 69 to 92% and the IC50 (HeLa [3]) is reported as over 13 µM. For the same compound, the Activity (HeLa [4]) was “inactive”.

For `C#CCOc1cc2c(=O)c(-c3cc(OC)c4c(c3OC)OC(C)(C)O4)coc2cc1OCc1ccccc1`, the inhibition (HeLa [1]) was “inactive”, the Activity (Sus scrofa domesticus [2]) was 69 to 92% and the IC50 (HeLa [3]) was over 100 µM. The Activity (HeLa [4]) was “inactive” and the viability at 100 µM (HeLa [5]) was 102%.

For `C#CCOc1cc2c(=O)c(-c3cc(OC)c4c(c3OC)OCO4)coc2cc1OCc1ccccc1`, the inhibition (Homo sapiens) was “Active”, the inhibition (HeLa [7]) was “Active” and the Activity (Sus scrofa domesticus [2]) was 69 to 92%. The IC50 (HeLa [3]) was 0.8 µM, the Activity (HeLa [4]) was “inactive” and the inhibition (HeLa [10]) was “Dose-dependent effect”. The inhibition (HeLa [11]) was “Active” and the inhibition (HeLa [12]) was “Active”.

`COc1cc2c(=O)c(-c3cc(OC)c4c(c3OC)OC(C)(C)O4)coc2cc1OCc1ccccc1` was tested, and the inhibition (HeLa [1]) was “inactive”, the inhibition (HeLa [6]) was “inactive” and the Activity (Sus scrofa domesticus [2]) was 69 to 92%. For the same compound, the IC50 (HeLa [3]) was over 100 µM, the Activity (HeLa [4]) was “inactive” and the viability at 100 µM (HeLa [5]) was 100%.

For `CC(=O)O[C@H]1C(=O)[C@@]2(C)[C@H]([C@H](OC(=O)c3ccccc3)[C@]3(O)C[C@H](OC(=O)[C@H](O)[C@@H](NC(=O)c4ccccc4)c4ccccc4)C(C)=C1C3(C)C)[C@]1(OC(C)=O)CO[C@@H]1C[C@@H]2O`, the Activity (Sus scrofa domesticus [13]) was 91.6% and the Activity (HeLa [9]) was “Active”.

For `COc1cc2c(=O)c(-c3cc(OC)c4c(c3OC)OCO4)coc2cc1OCc1ccccc1`, the inhibition (HeLa [1]) was “Active”, the inhibition (Homo sapiens) was “Active” and the inhibition (HeLa [7]) was “Active”. The inhibition (HeLa [8]) was “inactive”, the Activity (Sus scrofa domesticus [2]) was 69 to 92% and the IC50 (HeLa [3]) was 10.5 µM. The Activity (HeLa [4]) was “inactive”.

In the case of `C=CCOc1cc2c(=O)c(-c3cc(OC)c4c(c3OC)OCO4)coc2cc1OCc1ccccc1`, the inhibition (HeLa [7]) is reported as “Active”, the Activity (Sus scrofa domesticus [2]) is reported as 69 to 92% and the IC50 (HeLa [3]) is reported as 9.9 µM. For the same compound, the Activity (HeLa [4]) was “inactive”.

With `COc1cc(-c2coc3cc(OCc4ccccc4)c(OCc4ccccc4)cc3c2=O)c(OC)c2c1OCO2` the inhibition (HeLa [7]) was “Active”, the Activity (Sus scrofa domesticus [2]) was 69 to 92% and the IC50 (HeLa [3]) was 1.1 µM. The Activity (HeLa [4]) was “inactive” and the inhibition (HeLa [11]) was “Active”.

`COc1cc2c(=O)c(-c3ccc4c(c3)OCO4)coc2cc1OCc1ccccc1` was tested, and the inhibition (HeLa [1]) was “inactive”, the inhibition (HeLa [6]) was “inactive” and the Activity (Sus scrofa domesticus [2]) was 69 to 92%. For the same compound, the IC50 (HeLa [3]) was over 100 µM, the Activity (HeLa [4]) was “inactive” and the viability at 100 µM (HeLa [5]) was 101%.

`COc1cc(-c2coc3cc(OCc4ccccc4)c(O)cc3c2=O)c(OC)c2c1OCO2` was tested, and the inhibition (HeLa [7]) was “Active”, the Activity (Sus scrofa domesticus [2]) was 69 to 92% and the IC50 (HeLa [3]) was 5.8 µM. The Activity (HeLa [4]) was “inactive”.

From ChEMBL document CHEMBL4627401, “Structure Optimization of Gatastatin for the Development of γ-Tubulin-Specific Inhibitor” (ACS Med Chem Lett, 2020)
